# Measurements gathered from unrelated publications.
# glgA: glgA (Escherichia coli, UniProt P0A6U8)
# CASP7: Caspase-7 (CASP7, Homo sapiens, UniProt P55210)
Structure (SMILES),target,assay,test system,setting,endpoint,value
CSCC[C@H](NC(=O)[C@@H](NC(=O)[C@@H](N)Cc1ccc(O)cc1)C(C)C)C(=O)NCC(=O)N[C@@H](Cc1c[nH]cn1)C(=O)O,"Melanocyte-stimulating hormone receptor (Mc1r, Mus musculus, UniProt Q01727)","cAMP, agonist",HEK293,,Emax,60%
Cc1nn(C)cc1-c1nc2c(N3CCN(Cc4ccc(Cl)cc4)CC3)c(Cl)cnc2[nH]1,"Dual specificity testis-specific protein kinase 1 (TESK1, Homo sapiens, UniProt Q15569)","binding, competition with immobilised ligand",,1 µM,remaining binding,87%
CCN(CC)CCCC[C@H](NC(=O)[C@H](CC(C)C)NC(=O)[C@H](C)NC(=O)[C@H](Cc1ccccc1)NC(=O)c1ccc(C(C)(C)C)cc1)C(=O)N[C@@H](CO)C(=O)OC,"CREB-binding protein (CREBBP, Homo sapiens, UniProt Q92793)","thermal stability, DSF",,25 µM,ΔTm,0.35 °C
COc1ncccc1-c1cnn2ccc(N3CCN(C(=O)OC(C)C)CC3)nc12,"Mitogen-activated protein kinase kinase kinase 15 (MAP3K15, Homo sapiens, UniProt Q6ZN16)","binding, competition with immobilised ligand",,1 µM,remaining binding,86%
C#Cc1n[nH]c2c(-c3cn(C(C)c4ccccn4)c(=O)[nH]c3=O)cc(F)cc12 (stereo not shown),"Phosphatidylinositol 4,5-bisphosphate 3-kinase catalytic subunit gamma isoform (PIK3CG, Homo sapiens, UniProt P48736)","enzyme activity, inhibitor",,1 µM,inhibition,14.7%
C=CC(=O)N1CCC[C@@H](n2nc(-c3ccc(Oc4ccccc4)cc3)c3c(N)ncnc32)C1,"Dual specificity tyrosine-phosphorylation-regulated kinase 1B (DYRK1B, Homo sapiens, UniProt Q9Y463)",cell-free assay,,0.1 µM,remaining signal,195%
OC[C@H]1NC[C@@H](O)[C@@H]1O,glgA,"enzyme activity, inhibitor",,500 µM,activity vs control,72%
CN(C)C(=O)COC(=O)Cc1ccc(OC(=O)c2ccc(NC(=N)N)cc2)cc1,CASP7,"enzyme activity, inhibitor",,10 µM,inhibition,0%
Nc1ncnc2c1ncn2[C@@H]1O[C@H](COP(=O)(O)OP(=O)(O)O[C@H]2O[C@H](CO)[C@@H](O)[C@H](O)[C@H]2O)[C@@H](O)[C@H]1O,glgA,"enzyme activity, substrate",,,Km,420 µM
CC(=O)N[C@@H](CC(=O)O)C(=O)N[C@@H](CC(N)=O)C(=O)N[C@@H](CC(C)C)C(=O)N[C@H](C=O)CC(=O)O,CASP7,"enzyme activity, inhibitor",,50 nM,inhibition,43%
O=C(Nc1cccnn1)N1CCN([C@@H]2CCOc3cc(C(F)(F)F)ccc32)CC1,"Alpha-2B adrenergic receptor (ADRA2B, Homo sapiens, UniProt P18089)",ligand displacement,,20 µM,inhibition,45%
N=C(N)c1ccc2cc(OC(=O)c3ccc(N=C(N)N)cc3)ccc2c1,"Ubiquitin carboxyl-terminal hydrolase isozyme L3 (UCHL3, Homo sapiens, UniProt P15374)","enzyme activity, inhibitor",,10 µM,inhibition,6%
Nc1ncc(-c2nc(N3CCOCC3)nc(N3CCOCC3)n2)c(C(F)F)n1,"5-hydroxytryptamine receptor 1B (Htr1b, Rattus norvegicus, UniProt P28564)","cell-free assay, radioligand",,10 µM,remaining signal,115%
